Measurements taken from article PMC5621377 (Clinical cancer research : an official journal of the …, 2016).

Test system: patients with Rb+ advanced solid tumors or lymphomas
Experiment: Safety assessments, adverse events
Type: in vivo, human
Outline: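 Oral test compound given daily 3-weeks-on/1-week-off in 28-day cycles, with doses escalated by a Bayesian logistic regression model with overdose control. Safety assessments, including ECGs, were done at baseline and at regular intervals. AEs were graded by CTCAE v4.0 and classed as suspected related to treatment. All patients dosed at least once were included; summaries were descriptive per dose level.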

[1] = 400 mg 3-weeks-on/1-week-off, n = 5
[2] = 600 mg 3-weeks-on/1-week-off, n = 67
[3] = 600 mg continuous dosing, n = 7
[4] = 750 mg 3-weeks-on/1-week-off, n = 14
[5] = 900 mg 3-weeks-on/1-week-off, n = 13
[6] = 1,200 mg 3-weeks-on/1-week-off, n = 3
[7] = RDE 600 mg/day 3-weeks-on/1-week-off
[8] = of 67 patients treated at the RDE

## CN(C)C(=O)c1cc2cnc(Nc3ccc(N4CCNCC4)cn3)nc2n1C1CCCC1 [ribociclib]
[1]
  Nausea, Grade All, AE suspected related to study treatment: 1 (20) n (%)
  Neutropenia, Grade 3/4, AE suspected related to study treatment: 1 (20) n (%)
  Neutropenia, Grade All, AE suspected related to study treatment: 2 (40) n (%)
  Thrombocytopenia, Grade 3/4, AE suspected related to study treatment: 0 n (%)
  Thrombocytopenia, Grade All, AE suspected related to study treatment: 1 (20) n (%)
  Vomiting, Grade 3/4, AE suspected related to study treatment: 0 n (%)
  Vomiting, Grade All, AE suspected related to study treatment: 2 (40) n (%)
[2]
  Anemia, Grade 3/4, AE suspected related to study treatment: 2 (3) n (%)
  Anemia, Grade All, AE suspected related to study treatment: 19 (28) n (%)
  Appetite decreased, Grade 3/4, AE suspected related to study treatment: 0 n (%)
  Appetite decreased, Grade All, AE suspected related to study treatment: 5 (7) n (%)
  Blood creatinine increased, Grade 3/4, AE suspected related to study treatment: 0 n (%)
  Blood creatinine increased, Grade All, AE suspected related to study treatment: 4 (6) n (%)
  Diarrhea, Grade 3/4, AE suspected related to study treatment: 2 (3) n (%)
  Diarrhea, Grade All, AE suspected related to study treatment: 18 (27) n (%)
  Fatigue, Grade 3/4, AE suspected related to study treatment: 2 (3) n (%)
  Fatigue, Grade All, AE suspected related to study treatment: 22 (33) n (%)
  Leukopenia, Grade 3/4, AE suspected related to study treatment: 13 (19) n (%)
  Leukopenia, Grade All, AE suspected related to study treatment: 31 (46) n (%)
  Lymphopenia, Grade 3/4, AE suspected related to study treatment: 12 (18) n (%)
  Lymphopenia, Grade All, AE suspected related to study treatment: 15 (22) n (%)
  Nausea, Grade 3/4, AE suspected related to study treatment: 1 (1) n (%)
  Nausea, Grade All, AE suspected related to study treatment: 30 (45) n (%)
  Neutropenia, Grade 3/4, AE suspected related to study treatment: 19 (28) n (%)
  Neutropenia, Grade All, AE suspected related to study treatment: 31 (46) n (%)
  Thrombocytopenia, Grade 3/4, AE suspected related to study treatment: 6 (9) n (%)
  Thrombocytopenia, Grade All, AE suspected related to study treatment: 23 (34) n (%)
  Vomiting, Grade 3/4, AE suspected related to study treatment: 0 n (%)
  Vomiting, Grade All, AE suspected related to study treatment: 17 (25) n (%)
[3]
  Anemia, Grade 3/4, AE suspected related to study treatment: 0 n (%)
  Anemia, Grade All, AE suspected related to study treatment: 2 (29) n (%)
  Appetite decreased, Grade 3/4, AE suspected related to study treatment: 0 n (%)
  Appetite decreased, Grade All, AE suspected related to study treatment: 0 n (%)
  Blood creatinine increased, Grade 3/4, AE suspected related to study treatment: 0 n (%)
  Blood creatinine increased, Grade All, AE suspected related to study treatment: 1 (14) n (%)
  Diarrhea, Grade 3/4, AE suspected related to study treatment: 0 n (%)
  Diarrhea, Grade All, AE suspected related to study treatment: 0 n (%)
  Fatigue, Grade 3/4, AE suspected related to study treatment: 1 (14) n (%)
  Fatigue, Grade All, AE suspected related to study treatment: 5 (71) n (%)
  Leukopenia, Grade 3/4, AE suspected related to study treatment: 5 (71) n (%)
  Leukopenia, Grade All, AE suspected related to study treatment: 6 (86) n (%)
  Lymphopenia, Grade 3/4, AE suspected related to study treatment: 2 (29) n (%)
  Lymphopenia, Grade All, AE suspected related to study treatment: 3 (43) n (%)
  Nausea, Grade 3/4, AE suspected related to study treatment: 0 n (%)
  Nausea, Grade All, AE suspected related to study treatment: 3 (43) n (%)
  Neutropenia, Grade 3/4, AE suspected related to study treatment: 5 (71) n (%)
  Neutropenia, Grade All, AE suspected related to study treatment: 6 (86) n (%)
  Thrombocytopenia, Grade 3/4, AE suspected related to study treatment: 0 n (%)
  Thrombocytopenia, Grade All, AE suspected related to study treatment: 2 (29) n (%)
  Vomiting, Grade 3/4, AE suspected related to study treatment: 0 n (%)
  Vomiting, Grade All, AE suspected related to study treatment: 2 (29) n (%)
600 mg/day (RDE)
  patients with asymptomatic QTcF prolongation: 9%
[4]
  Anemia, Grade 3/4, AE suspected related to study treatment: 1 (7) n (%)
  Anemia, Grade All, AE suspected related to study treatment: 3 (21) n (%)
  Appetite decreased, Grade 3/4, AE suspected related to study treatment: 0 n (%)
  Appetite decreased, Grade All, AE suspected related to study treatment: 3 (21) n (%)
  Blood creatinine increased, Grade 3/4, AE suspected related to study treatment: 0 n (%)
  Blood creatinine increased, Grade All, AE suspected related to study treatment: 3 (21) n (%)
  Diarrhea, Grade 3/4, AE suspected related to study treatment: 0 n (%)
  Diarrhea, Grade All, AE suspected related to study treatment: 4 (29) n (%)
  Fatigue, Grade 3/4, AE suspected related to study treatment: 0 n (%)
  Fatigue, Grade All, AE suspected related to study treatment: 5 (36) n (%)
  Leukopenia, Grade 3/4, AE suspected related to study treatment: 0 n (%)
  Leukopenia, Grade All, AE suspected related to study treatment: 6 (43) n (%)
  Lymphopenia, Grade 3/4, AE suspected related to study treatment: 1 (7) n (%)
  Lymphopenia, Grade All, AE suspected related to study treatment: 6 (43) n (%)
  Nausea, Grade 3/4, AE suspected related to study treatment: 1 (7) n (%)
  Nausea, Grade All, AE suspected related to study treatment: 8 (57) n (%)
  Neutropenia, Grade 3/4, AE suspected related to study treatment: 5 (36) n (%)
  Neutropenia, Grade All, AE suspected related to study treatment: 8 (57) n (%)
  Thrombocytopenia, Grade 3/4, AE suspected related to study treatment: 3 (21) n (%)
  Thrombocytopenia, Grade All, AE suspected related to study treatment: 5 (36) n (%)
  Vomiting, Grade 3/4, AE suspected related to study treatment: 0 n (%)
  Vomiting, Grade All, AE suspected related to study treatment: 4 (29) n (%)
[5]
  Anemia, Grade 3/4, AE suspected related to study treatment: 0 n (%)
  Anemia, Grade All, AE suspected related to study treatment: 3 (23) n (%)
  Appetite decreased, Grade 3/4, AE suspected related to study treatment: 0 n (%)
  Appetite decreased, Grade All, AE suspected related to study treatment: 1 (8) n (%)
  Blood creatinine increased, Grade 3/4, AE suspected related to study treatment: 0 n (%)
  Blood creatinine increased, Grade All, AE suspected related to study treatment: 2 (15) n (%)
  Diarrhea, Grade 3/4, AE suspected related to study treatment: 0 n (%)
  Diarrhea, Grade All, AE suspected related to study treatment: 5 (39) n (%)
  Fatigue, Grade 3/4, AE suspected related to study treatment: 0 n (%)
  Fatigue, Grade All, AE suspected related to study treatment: 10 (77) n (%)
  Leukopenia, Grade 3/4, AE suspected related to study treatment: 4 (31) n (%)
  Leukopenia, Grade All, AE suspected related to study treatment: 9 (69) n (%)
  Lymphopenia, Grade 3/4, AE suspected related to study treatment: 4 (31) n (%)
  Lymphopenia, Grade All, AE suspected related to study treatment: 4 (31) n (%)
  Nausea, Grade 3/4, AE suspected related to study treatment: 0 n (%)
  Nausea, Grade All, AE suspected related to study treatment: 6 (46) n (%)
  Neutropenia, Grade 3/4, AE suspected related to study treatment: 5 (39) n (%)
  Neutropenia, Grade All, AE suspected related to study treatment: 9 (69) n (%)
  Thrombocytopenia, Grade 3/4, AE suspected related to study treatment: 0 n (%)
  Thrombocytopenia, Grade All, AE suspected related to study treatment: 6 (46) n (%)
  Vomiting, Grade 3/4, AE suspected related to study treatment: 0 n (%)
  Vomiting, Grade All, AE suspected related to study treatment: 3 (23) n (%)
[6]
  Anemia, Grade 3/4, AE suspected related to study treatment: 1 (33) n (%)
  Anemia, Grade All, AE suspected related to study treatment: 3 (100) n (%)
  Appetite decreased, Grade 3/4, AE suspected related to study treatment: 0 n (%)
  Appetite decreased, Grade All, AE suspected related to study treatment: 0 n (%)
  Blood creatinine increased, Grade 3/4, AE suspected related to study treatment: 0 n (%)
  Blood creatinine increased, Grade All, AE suspected related to study treatment: 0 n (%)
  Diarrhea, Grade 3/4, AE suspected related to study treatment: 0 n (%)
  Diarrhea, Grade All, AE suspected related to study treatment: 2 (67) n (%)
  Fatigue, Grade 3/4, AE suspected related to study treatment: 0 n (%)
  Fatigue, Grade All, AE suspected related to study treatment: 3 (100) n (%)
  Leukopenia, Grade 3/4, AE suspected related to study treatment: 0 n (%)
  Leukopenia, Grade All, AE suspected related to study treatment: 0 n (%)
  Lymphopenia, Grade 3/4, AE suspected related to study treatment: 0 n (%)
  Lymphopenia, Grade All, AE suspected related to study treatment: 0 n (%)
  Nausea, Grade 3/4, AE suspected related to study treatment: 0 n (%)
  Nausea, Grade All, AE suspected related to study treatment: 3 (100) n (%)
  Neutropenia, Grade 3/4, AE suspected related to study treatment: 1 (33) n (%)
  Neutropenia, Grade All, AE suspected related to study treatment: 2 (67) n (%)
  Thrombocytopenia, Grade 3/4, AE suspected related to study treatment: 1 (33) n (%)
  Thrombocytopenia, Grade All, AE suspected related to study treatment: 2 (67) n (%)
  Vomiting, Grade 3/4, AE suspected related to study treatment: 0 n (%)
  Vomiting, Grade All, AE suspected related to study treatment: 3 (100) n (%)
All doses, N = 132
  Anemia, Grade 3/4, AE suspected related to study treatment: 4 (3) n (%)
  Anemia, Grade All, AE suspected related to study treatment: 34 (26) n (%)
  Appetite decreased, Grade 3/4, AE suspected related to study treatment: 0 n (%)
  Appetite decreased, Grade All, AE suspected related to study treatment: 13 (10) n (%)
  Blood creatinine increased, Grade 3/4, AE suspected related to study treatment: 0 n (%)
  Blood creatinine increased, Grade All, AE suspected related to study treatment: 14 (11) n (%)
  Diarrhea, Grade 3/4, AE suspected related to study treatment: 2 (2) n (%)
  Diarrhea, Grade All, AE suspected related to study treatment: 31 (23) n (%)
  Fatigue, Grade 3/4, AE suspected related to study treatment: 3 (2) n (%)
  Fatigue, Grade All, AE suspected related to study treatment: 59 (45) n (%)
  Leukopenia, Grade 3/4, AE suspected related to study treatment: 22 (17) n (%)
  Leukopenia, Grade All, AE suspected related to study treatment: 57 (43) n (%)
  Lymphopenia, Grade 3/4, AE suspected related to study treatment: 21 (16) n (%)
  Lymphopenia, Grade All, AE suspected related to study treatment: 32 (24) n (%)
  Nausea, Grade 3/4, AE suspected related to study treatment: 2 (2) n (%)
  Nausea, Grade All, AE suspected related to study treatment: 56 (42) n (%)
  Neutropenia, Grade 3/4, AE suspected related to study treatment: 36 (27) n (%)
  Neutropenia, Grade All, AE suspected related to study treatment: 60 (46) n (%)
  Thrombocytopenia, Grade 3/4, AE suspected related to study treatment: 10 (8) n (%)
  Thrombocytopenia, Grade All, AE suspected related to study treatment: 40 (30) n (%)
  Vomiting, Grade 3/4, AE suspected related to study treatment: 0 n (%)
  Vomiting, Grade All, AE suspected related to study treatment: 34 (26) n (%)
[7]
  grade 3/4 neutropenia: 28%
  grade 3/4 thrombocytopenia: 9%
All 132 patients
  treatment-related fatigue, grade 3/4: 2%
  treatment-related nausea, grade 3/4: 2%
  treatment-related neutropenia, all-grade: 46%
All patients
  clinically significant arrhythmias: No clinically significant arrhythmias were observed
[8]
  patients requiring dose reduction to 400 mg/day: 16
  patients with dose interruption without reduction: 13
